Bioassay records: PubChem BioAssay, several laboratories
Apaf1 inhib: inhibitors of human Apaf-1 apoptosome; O14727; reconstituted apoptosome caspase-3 activity, DEVD-Rh110 fluorescence; inhibition, % at 20 µM; actives 0.71% (n = 330,000); AID 489030; active = inhibition of at least 40% at 20 µM;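 also: plate controls were DMSO wells for no effect and DEVD-CHO caspase inhibitor wells for full effect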
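System: reconstituted apoptosome with Apaf-1, cytochrome c, caspase-9, procaspase-3, dATP; Signal: Rh110 fluorescence intensity; Schedule: 30 min compound preincubation, 50 min activation, room temperature; Reagent: cytochrome c trigger plus (Z-DEVD)2-Rh110 caspase-3 substrate.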
pPAFAH inh: inhibitors of human plasma PAF acetylhydrolase (pPAFAH) | Q13093 | inhibition, % at 3.39 µM | actives 1.5% (n = 330,000) | AID 463082 | recombinant pPAFAH, FP-rhodamine probe fluorescence polarization;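 active = inhibition above the mean inhibition across the screen plus 3 SD, cut at about 25% in these data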;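 also: inhibitors block binding of the rhodamine activity-based probe so polarization drops; 0% = enzyme with DMSO and 100% = wells lacking pPAFAH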
Target sequence (Q13093 whole entry, looked up): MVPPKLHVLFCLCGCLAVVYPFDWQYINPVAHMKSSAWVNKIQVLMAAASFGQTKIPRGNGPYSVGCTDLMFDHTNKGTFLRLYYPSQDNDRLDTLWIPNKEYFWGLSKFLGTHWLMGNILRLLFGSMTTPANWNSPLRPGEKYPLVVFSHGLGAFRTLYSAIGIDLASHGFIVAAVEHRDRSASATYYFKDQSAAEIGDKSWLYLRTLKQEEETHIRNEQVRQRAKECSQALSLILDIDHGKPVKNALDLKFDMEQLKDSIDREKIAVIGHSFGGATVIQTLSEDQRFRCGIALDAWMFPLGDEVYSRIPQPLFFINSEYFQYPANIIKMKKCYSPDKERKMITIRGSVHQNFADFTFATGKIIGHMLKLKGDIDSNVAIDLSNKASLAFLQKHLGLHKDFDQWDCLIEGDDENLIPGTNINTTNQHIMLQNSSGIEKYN
PAFAH1B2 FP inh: blocks human PAF acetylhydrolase 1b catalytic subunit 2; P68402; recombinant PAFAH1B2, FP-rhodamine activity probe, fluorescence polarization; inhibition, % at 3.39 µM; actives 1.2% (n = 340,000);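 active = inhibition above the mean of all tested compounds plus 3 SD, cut at about 24% in these data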;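 also: 0% = enzyme with DMSO and 100% = wells lacking PAFAH1B2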
PAFAH1B3 inh: PAFAH1B3 (human) inhibition | inhibition, % at 3.39 µM | actives 0.28% (n = 340,000) | recombinant PAFAH1B3, FP-rhodamine probe, fluorescence polarization | Q15102;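 active = inhibition above the screen-wide average of all tested compounds plus 3 SD, cut at about 25% in these data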;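 also: 0% = enzyme with DMSO only and 100% = wells lacking PAFAH1B3 protein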
PAFAH2 FP inh: inhibitors of human PAFAH2 | Q99487 | recombinant PAFAH2, FP-rhodamine activity probe, fluorescence polarization | inhibition, % at 3.39 µM | actives 0.99% (n = 340,000) | AID 492956;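 active = inhibition above the mean over all tested compounds plus 3 SD, cut at about 30% in these data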;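 also: inhibitors block probe labeling of enzyme so polarization drops; 0% = enzyme with DMSO and 100% = wells lacking PAFAH2 protein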
The depositor's hits bear a star; . = no result shown. Only some compounds are listed: those with a hit (about 3.1% of all), similar ones and a draw of the others.

SMILES	Apaf1 inhib	pPAFAH inh	PAFAH1B2 FP inh	PAFAH1B3 inh	PAFAH2 FP inh
COc1ncnc(OC)c1NC(=O)c1ccc(F)cc1	-3	-2	1	1	4
CSc1nc2nccc(-c3ccc(Oc4ccccc4)cc3)n2n1	25	30*	-2	1	-2
CC(Oc1ccc(Cl)cc1)c1ccnn1S(=O)(=O)c1ccccc1 (configuration not stated)	23	15	51*	3	-4
O=C(Nc1cccc([N+](=O)[O-])c1)c1cc2ccccc2cc1O	4	34*	3	1	-4
CCOC(=O)c1ccc(NS(=O)(=O)c2cc(-c3nnnn3CC)ccc2OC)cc1	-3	3	4	5	1
COc1ccccc1C1(O)C(=O)Nc2ccccc21 (configuration not stated)	0	0	0	5	-5
Nc1c(C(=O)Nc2ccccc2F)sc2nc(-c3ccco3)ccc12	16	31*	-3	3	24
Cc1oc2c(O)c(O)ccc2c(=O)c1-c1ccc(Cl)cc1	10	30*	5	22	23
O=C(O/N=C/c1ccc2c(c1)OCO2)c1ccccc1Cl	13	37*	.	.	.
CN1CCN(Cc2c(O)ccc3occ(C(=O)c4ccccc4)c23)CC1	10	-3	0	5	3
Cc1ccc(NS(=O)(=O)c2ccc3c(c2)N(C)CCO3)cc1	13	28*	11	-1	4
O=C(NCC(c1ccco1)N1CCCCC1)c1cccc(NS(=O)(=O)c2ccc(Br)cc2)c1 (configuration not stated)	13	11	30*	4	-8
Cc1nn(-c2ccccc2)c(Cl)c1/C=N/NC(=O)c1ccccc1NS(=O)(=O)c1cccs1	15	33*	1	8	-4
COc1ccc(C(=O)NC(=S)NCc2ccco2)cc1Br	22	-3	-2	8	-1
CCC(=O)c1ccc(OCC(=O)OCC(=O)Nc2c(C)n(C)n(-c3ccccc3)c2=O)cc1	1	7	1	4	-2
Cc1ccnc2c1ccc1c(C)ccnc12	44*	2	6	6	6
N#CCC(=O)Nc1ccc(C(=O)OCC(=O)Nc2ccc3ccccc3c2)cc1	-16	33*	-26	-31	-2
O=C(COc1ccccc1[N+](=O)[O-])Nc1cccc(S(=O)(=O)NC2=NCCCCC2)c1	13	7	7	4	8
CCc1cc(=O)oc2cc(C)cc(OCC(=O)N3CCC(C(=O)NC(C)C)(c4ccccc4)CC3)c12	10	7	2	-1	7
COc1ccc(CN2C(=O)Cc3c2nc(N)c2c(N)nc(N4CCCCC4)c(C#N)c32)cc1	51*	9	.	.	.
COc1ccc(OC)c(S(=O)(=O)N2CCCC2C(=O)NC(C)c2ccccc2)c1 (configuration not stated)	-14	-1	1	-1	-4
O=C(Cc1cccs1)N/N=C/C=C/c1ccco1	1	25*	6	1	6
Cc1cc(C)c(C(=O)C(C)OC(=O)c2ccc(Cl)nc2)cc1C (configuration not stated)	21	4	5	-7	1
CCN(CC)CCCn1c2c(c(SCC(=O)Nc3cccc4ccccc34)nc1=O)CCC2	10	3	34*	36*	32*
Oc1ccccc1C=Nc1cccc2ccccc12	20	6	3	0	1
Cc1cc(/C=C(\C#N)C(=O)OCC(=O)NC(=O)NC(C)(C)C)c(C)n1CCC(C)C	9	2	2	-8	0
CN1CCN(S(=O)(=O)c2cccc(C(=O)Nc3cc(Cl)ccc3N3CCOCC3)c2)CC1	-10	4	3	8	-5
CC1(C)CC2CC(C)(CN2S(=O)(=O)c2cccc(N)c2)C1 (configuration not stated)	7	-3	24*	6	-4
